Results: ChEMBL document CHEMBL4680134, “Structural optimization of natural product nordihydroguaretic acid to discover novel analogues as AcrB inhibitors” (Eur J Med Chem, 2020)
Activity calls are given as the source filed them. The calls are words filed in the database; no cut-off is given here.

Experiments:
[1] = target: T1, Multidrug efflux pump subunit AcrB (Escherichia coli (strain K12)) (UniProt P31224); experiment: Inhibition of AcrB in Escherichia coli BW25113 assessed as potentiation of chloramphenicol induced antibacterial activity by measuring chloramphenicol MIC at 8 ug/ml measured after 18 hrs by checkerboard titration method (reference value: 8 ug/ml); settings: dose 8.0 µg/ml
T1 sequence (whole entry): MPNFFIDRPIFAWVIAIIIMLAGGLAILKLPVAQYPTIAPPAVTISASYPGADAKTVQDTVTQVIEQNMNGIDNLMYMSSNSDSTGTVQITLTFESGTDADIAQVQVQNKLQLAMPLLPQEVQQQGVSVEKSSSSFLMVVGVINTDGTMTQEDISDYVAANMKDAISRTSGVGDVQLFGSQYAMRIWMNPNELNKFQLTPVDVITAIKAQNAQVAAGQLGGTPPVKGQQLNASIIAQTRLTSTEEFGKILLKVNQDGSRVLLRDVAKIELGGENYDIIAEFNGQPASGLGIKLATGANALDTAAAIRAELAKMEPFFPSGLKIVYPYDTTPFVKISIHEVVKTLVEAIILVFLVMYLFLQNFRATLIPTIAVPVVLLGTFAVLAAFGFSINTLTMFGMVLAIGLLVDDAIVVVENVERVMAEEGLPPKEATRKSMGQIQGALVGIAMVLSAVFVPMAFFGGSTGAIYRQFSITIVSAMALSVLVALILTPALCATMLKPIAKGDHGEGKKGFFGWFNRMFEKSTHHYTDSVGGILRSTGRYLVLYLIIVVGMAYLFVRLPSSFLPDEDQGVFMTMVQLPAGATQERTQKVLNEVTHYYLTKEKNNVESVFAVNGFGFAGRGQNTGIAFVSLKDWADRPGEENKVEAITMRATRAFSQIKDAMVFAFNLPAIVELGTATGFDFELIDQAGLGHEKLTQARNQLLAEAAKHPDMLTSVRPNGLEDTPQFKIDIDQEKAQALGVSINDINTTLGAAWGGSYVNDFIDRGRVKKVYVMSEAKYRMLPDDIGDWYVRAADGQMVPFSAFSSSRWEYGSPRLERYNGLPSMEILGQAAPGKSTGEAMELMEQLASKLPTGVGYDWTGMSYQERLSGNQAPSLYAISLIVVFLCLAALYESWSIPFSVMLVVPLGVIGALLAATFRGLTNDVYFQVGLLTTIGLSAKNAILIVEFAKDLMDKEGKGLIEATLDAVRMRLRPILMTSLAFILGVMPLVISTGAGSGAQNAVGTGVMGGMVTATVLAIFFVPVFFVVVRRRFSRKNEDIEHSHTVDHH

[2] = target: T1, Multidrug efflux pump subunit AcrB (Escherichia coli (strain K12)); experiment: Inhibition of AcrB in Escherichia coli BW25113 assessed as reduction in glucose-induced nile red efflux at 500 uM preincubated for 15 mins followed by nile red addition and incubated for 3 hrs in shaker in presence of CCCP by fluorimetric analysis; settings: time 195.0 min
How it was run: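 Wild-type E. coli cells with active AcrB were preloaded with Nile Red, with or without compound, before fluorescence recording began. At 100 sec, 0.2% glucose was added to re-energize the cells and trigger efflux, which was followed by fluorometry. An acrB-deleted isogenic strain served as the maximum-accumulation (no-efflux) reference. Triplicate experiments used different cell batches.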

[3] = target: T1, Multidrug efflux pump subunit AcrB (Escherichia coli (strain K12)); experiment: Inhibition of AcrB in Escherichia coli BW25113 assessed as potentiation of rifampicin induced antibacterial activity by measuring rifampicin MIC at 128 ug/ml measured after 18 hrs by checkerboard titration method (reference value: 16 ug/ml); settings: dose 128.0 µg/ml
[4] = target: T1, Multidrug efflux pump subunit AcrB (Escherichia coli (strain K12)); experiment: Inhibition of AcrB in Escherichia coli BW25113 assessed as potentiation of tetraphenylphosphonium induced antibacterial activity by measuring tetraphenylphosphonium MIC at 128 ug/ml measured after 18 hrs by checkerboard titration method (reference value: 1024 ug/ml); settings: dose 128.0 µg/ml
Cell membrane = experiment: Induction of outer membrane permeabilization in wild type Escherichia coli BW25113 assessed as increase in nitrocefin hydrolysis at 128 ug/ml by spectrophotometry analysis; settings: dose 128 µg/ml
How it was run: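 Outer-membrane permeability: intact E. coli treated with 10 µM CCCP to block nitrocefin efflux, then exposed to compound. Nitrocefin hydrolysis by periplasmic β-lactamase followed as increasing absorbance at 490 nm over time. Polymyxin B as permeabilizer control, untreated cells as baseline. Duplicate experiments on different days.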

[5] = target: T1, Multidrug efflux pump subunit AcrB (Escherichia coli (strain K12)); experiment: Inhibition of AcrB in Escherichia coli BW25113 assessed as potentiation of levofloxacin induced antibacterial activity by measuring levofloxacin MIC at 32 ug/ml measured after 18 hrs by checkerboard titration method (reference value: 0.06 ug/ml); settings: dose 32.0 µg/ml
[6] = Growth inhibition of Escherichia coli BW25113 expressing AcrB at 512 ug/ml after 18 hrs by broth microdilution assay; settings: dose 512 µg/ml
How it was run: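 MIC determined by 96-well broth microdilution in E. coli BW25113 expressing AcrB ((+)AcrB) and an isogenic acrB-deleted strain ((-)AcrB). Used to set the compound concentrations for synergy testing that produce no direct antibacterial effect.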

[7] = target: T1, Multidrug efflux pump subunit AcrB (Escherichia coli (strain K12)); experiment: Inhibition of AcrB in Escherichia coli BW25113 assessed as potentiation of rifampicin induced antibacterial activity by measuring rifampicin MIC at 8 ug/ml measured after 18 hrs by checkerboard titration method (reference value: 16 ug/ml); settings: dose 8.0 µg/ml
[8] = target: T1, Multidrug efflux pump subunit AcrB (Escherichia coli (strain K12)); experiment: Inhibition of AcrB in Escherichia coli BW25113 assessed as potentiation of rifampicin induced antibacterial activity by measuring rifampicin MIC at 64 ug/ml measured after 18 hrs by checkerboard titration method (reference value: 16 ug/ml); settings: dose 64.0 µg/ml
[9] = target: T1, Multidrug efflux pump subunit AcrB (Escherichia coli (strain K12)); experiment: Inhibition of AcrB in Escherichia coli BW25113 assessed as potentiation of erythromycin induced antibacterial activity by measuring erythromycin MIC at 8 ug/ml measured after 18 hrs by checkerboard titration method (reference value: 64 ug/ml); settings: dose 8.0 µg/ml

SMILES: O=C(NCCc1ccc(O)c(O)c1)c1cc(O)c(O)c(O)c1
- MIC [1]: 4 µg/mL
- inhibition [2]: Active
- MIC [3]: 16 µg/mL
- MIC [4]: 256 µg/mL
- Activity (Cell membrane): Non-Toxic
- MIC [5]: 0.03 µg/mL
- growth inhibition (GI) [6]: Non-Toxic
- MIC [7]: 16 µg/mL
- MIC [8]: 16 µg/mL
- MIC [9]: 32 µg/mL
